Screens deposited in PubChem BioAssay by several laboratories.
Most compounds without a hit are left out; they make up all but 4.9% or so of the library.
STAT3 act = STAT3 signaling activation; U3A cells, IL-6 STAT3-luciferase reporter, luminescence; 100% = signal with IL-6 EC80 alone; activation (% of control), % at 5.6 µM; 190,000 compounds, 0.91% hits; AID 871;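 active means activation above the screen-wide mean of compound activation plus 3 SD, cut at about 130% in these data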;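 further: 0% = background luminescence of wells with medium and substrate only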
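Material: STAT3-luciferase reporter U3A cells; Probe or stimulus: IL-6 (33 ng/mL); Incubation: compound pre-incubation 1 h before IL-6, then 6 h stimulation at 37 °C; Technique: luminescence from STAT3-driven luciferase reporter; Evaluation: % activation versus median of IL-6-stimulated wells; Controls: IL-6-only high control.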
STAT1 inh = inhibitors of IFN-gamma induced STAT1 signaling | NIH 3T3 STAT1-luciferase reporter, luminescence | inhibition, % at 5.5 µM | 200,000 compounds, 0.35% hits | AID 920;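 active means inhibition above a set limit, the mean inhibition across all tested compounds plus 3 SD, cut at about 34% in these data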;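 further: 0% = IFN-gamma with DMSO and 100% = IFN-gamma with 300 µM nifuroxazide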
APP 5'UTR act = APP 5'UTR luciferase reporter activation; 190,000 compounds, 1% hits; activation, % at 2 µM; SH-SY5Y APP 5'UTR luciferase reporter, luminescence; zero percent = DMSO vehicle wells;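 active means activation above a set limit, based on mean plus 3 SD of controls, cut at about 140% in these data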
STAT3 inh = inhibitors of IL-6 induced STAT3 signaling | U3A cells, IL-6 STAT3-luciferase reporter, luminescence; host cell line lacks STAT1 | inhibition, % at 5.5 µM | 190,000 compounds, 0.89% hits | AID 862;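 active means inhibition above the mean inhibition across all screened compounds plus 3 SD, cut at about 44% in these data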;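 further: 0% = DMSO only wells and 100% = 100 µM nifuroxazide control wells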
NF-kB expr up = NF-kB expression increase, human neuronal cells; NF-kB reporter expression; hits give high values; fold change at 12.5 µM; 190,000 compounds, 1.6% hits; in the data active means fold change above about 3.3
STAT1 act = activators of IFN-gamma induced STAT1 signaling | activation (% of control), % at 5.5 µM | AID 932 | NIH 3T3 STAT1-luciferase reporter, luminescence; 100% = IFN-gamma alone, no compound | 200,000 compounds, 2.6% hits;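 active means activation above the screen-wide mean activation plus 3 SD, cut at about 130% in these data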;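 further: raw ratio to IFN-gamma control signal so 100% means no change and 0% no light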
* hit, by the source's call; nt = not tested or not shown.

SMILES	STAT3 act	STAT1 inh	APP 5'UTR act	STAT3 inh	NF-kB expr up	STAT1 act
Cc1cc(C)c(C#N)c(SCc2nnc(-c3ccccc3[N+](=O)[O-])o2)n1	107	-43	213*	-3	3.2	140*
CCn1c(=O)c(C(=O)CN2CCCc3ccccc32)c(N)n(Cc2ccccc2)c1=O	129	10	21	-31	1	92
O=C(O)Cn1cc(/C=c2/sc3nc4ccccc4n3c2=O)c2ccccc21	110	-35	65	-10	1.8	131*
O=C(CN1C(=O)S/C(=C\c2ccccc2)C1=O)NNC(=O)c1ccccc1O	102	4	-5	-4	1.1	96
COc1cc2c(cc1NC(=O)c1ccccc1F)CCCC2	129	-42	74	-33	2.5	138*
Cc1ccc(/C=N/c2sc3c(c2C#N)CCC3)s1	74	-55	86	35	1.2	150*
CN1C(=C2C(=O)OC(C)(C)OC2=O)Sc2ccccc21	95	-33	30	9	1.6	130*
Cc1ccccc1C(=O)Oc1cc(N)n(S(=O)(=O)c2ccccc2)n1	104	22	13	6	1.2	79
CN(C(=O)COC(=O)CNC(=O)c1ccc(Cl)cc1Cl)c1ccccc1	105	-9	30	5	1	106
O=C(c1cc(-c2cccc(O)c2)on1)N1CCCCC1	68	14	196*	39	6*	85
O=C(NC1CCCCC1)C(c1ccc2ncccc2c1)N(Cc1ccc2c(c1)OCO2)C(=O)c1cccs1 (configuration not stated)	105	36*	-14	0	0.86	68
S=C(Nc1ccccc1)Nc1ccc(OCc2ccc(Cl)cc2Cl)cc1	51	59*	-70	64*	0.4	47
O=C(Nc1cccnc1)c1ccc(-c2ccc(Cl)cc2)o1	95	-30	30	8	1.9	127
Cc1cccc(/C(N)=N/OC(=O)Cc2ccccc2)c1	100	-54	46	6	1.8	147*
O=C(CSc1nnc(C2COc3ccccc3O2)o1)N1CCN(c2ccccc2)CC1 (configuration not stated)	109	8	-2	-12	1	93
COc1cc(C(=O)Nc2cc(C)ccn2)cc(OC)c1OC	105	2	16	-1	1.2	98
Cc1ccc(-c2nc(N/N=C/c3ccncc3)c3ccccc3n2)cc1	25	78*	31	90*	2.4	29
COc1cccc(CC2(CO)CCCN(Cc3ccc(C)s3)C2)c1 (configuration not stated)	111	0	11	0	1.2	100
Cc1cccc(Nc2nc(N)nc(CSc3nccn3C)n2)c1	109	-40	26	-6	2	136*
COc1cc(OC)c2c(c1)C(=O)OC2	88	2	-12	15	1.1	98
COc1ccc(NS(=O)(=O)c2ccc(NC(=S)NC(=O)c3ccc(Br)cc3)cc2)nn1	102	8	-7	-2	1.1	93
COCCn1c(-c2ccccc2)csc1=Nc1cccnc1	98	12	1	10	1.1	89
Cn1c(-c2ccc3c(c2)OCO3)cnc1NCc1ccccc1Cl	88	-45	60	20	2.3	140*
CCCn1c2c(c(O)c(C(=O)NC)c1=O)CCCC2	107	7	4	-4	1.1	93
O=C(COC(=O)C1(c2ccccc2F)CCCC1)NCc1cccs1	101	19	7	0	1	81
SMILES	STAT3 act	STAT1 inh	APP 5'UTR act	STAT3 inh	NF-kB expr up	STAT1 act
COc1ccc(-c2csc(Nc3ccc(S(N)(=O)=O)cc3)n2)cc1	75	-5	nt	30	0.84	104
CCOC(=O)/C(C#N)=C/c1cc(C)n(-c2ccc(C)cc2)c1C	120	-53	33	-24	1.3	148*
COc1ccc(-c2csc(NC(C)=O)n2)cc1OC	102	-2	8	2	1	102
COc1ccc(-c2nn(-c3ccccc3)cc2CO)cc1	99	-1	16	7	1.4	101
Cc1cc(C)c2c(N)c3cccc(C)c3nc2n1	120	-53	-27	-16	0.97	148*
CCc1nnc(NC(=O)c2cccc(OC)c2)s1	86	-40	101	18	2.7	137*
Cc1nn(CCOc2ccccc2)c(=O)n1-c1c(F)cccc1F	111	-45	62	-7	2.4	140*
CCc1ccc(-c2nc(CCl)cs2)cc1	95	-52	48	5	2.6	147*
CCCC(=O)Nc1ccc(C#Cc2ccccc2)cc1	146*	-44	121	-43	2.9	140*
CCCn1c(SCC(=O)Nc2sc(C)c(C)c2C(=O)OCC)nc2c1c(=O)n(C)c(=O)n2C	101	1	8	1	0.97	99
Fc1cccc(/C=N/Nc2ncnc3nc[nH]c23)c1	79	-42	17	24	2.1	138*
NC(=O)Cn1c(=O)n(C2CCCCC2)c(=O)c2c3c(sc21)CCCCC3	100	7	9	3	0.88	93
Nc1ccc(C#Cc2ccccc2)cc1	89	-34	7	22	1.5	130*
Cc1ccc(NC(=O)/C=C/c2ccco2)nc1	111	-54	-89	-13	0.89	147*
COc1ccc(OCCC(=O)Nc2nccs2)cc1	101	-7	-3	-1	1.5	106
Cc1ccc(-n2nc3ccc(NC(=O)C(C)C)cc3n2)cc1	85	-40	194*	22	3.2	135*
CN(C)/C=C/C(=O)c1ccc(Cl)s1	99	-6	6	6	1.4	104
O=C(c1cc2ccccc2o1)c1cccs1	102	-53	nt	0	2.3	145*
COCCNC(=O)c1ccccc1NC(=O)Cc1ccccc1	101	-3	8	-1	1.1	103
Cc1ccc(NC(=O)Nc2ccc(F)cc2)nc1	97	-48	35	7	2.1	136*
O=[N+]([O-])c1nn(-c2ccc3c(c2)OCCO3)n(O)c1=NCCCO	103	-19	35	-2	1.6	117
N/C(=N\OC(=O)c1ccco1)c1ccc(Cl)cc1	89	-42	158*	15	1.1	137*
Cc1ccc2ccc(C3C(=O)c4ccccc4C3=O)nc2c1	165*	-45	145*	-74	nt	142*
CN(C)C(=O)CN(c1ccc(F)c(Cl)c1)S(C)(=O)=O	135*	7	3	-38	0.97	94
Cc1cc2c(nc1C)CCCN2C[C@@H](C)O/N=C1/[C@H]2CCn3c(=O)n(-c4ccccc4)c(=O)n3[C@H]2[C@H](O)[C@@H]2O[C@H]12	103	0	-11	-6	3.4*	100
O=C1CCCN1c1ccc(S(=O)(=O)N2CCN(c3ccccc3)CC2)cc1	97	6	12	7	1.1	93
